Source: ChEMBL document CHEMBL1146217, “Growth inhibition of Mycobacterium bovis, Mycobacterium tuberculosis and Mycobacterium avium in vitro: effect of 1-beta-D-2'-arabinofuranosyl and 1-(2'-deoxy-2'-fluoro-beta-D-2'-ribofuranosyl) pyrimidine nucleoside analogs” (J Med Chem, 2007)
≈ marks a conversion by molar mass, not a printed value.

Columns and labels:
[1] = test system: Mycobacterium tuberculosis; test: Antimycobacterial activity against Mycobacterium tuberculosis H37Ra at 100 ug/mL by microplate Alamar blue assay; type: functional
Procedure, shortened: (§1)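 MABA with M. bovis BCG, M. tuberculosis H37Ra or M. avium ATCC 25291. DMSO stocks (10 mg/mL) diluted in 7H9GC; final inoculum 2.5 × 10⁵ CFU/mL. Incubated 6 days, then alamar blue plus Tween 80 added and read by fluorescence after about 24 h. […]. Tested in triplicate at 100, 50, 10 and 1 µg/mL; two experiments, mean reported.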

Mycobacterium avium = test: Antimycobacterial activity against Mycobacterium avium ATCC 25291 at 100 ug/mL by microplate Alamar blue assay; type: functional; procedure, shortened: as §1
[2] = Toxicity against human foreskin fibroblast cells after 3 days by MTT test; type: cell-based
Procedure, shortened: (§2)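 MTT viability assay. Vero or HFF cells seeded at 2.5 × 10⁵ cells/well and left to attach 6-8 h. Exposed to compound at 100, 50, 25, 12.5, 6.3 and 1.5 µg/mL for 3 days at 37 °C, with a DMSO control. MTT added for 4 h, then solubilized overnight; absorbance read at 560-650 nm.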

[3] = test system: Mycobacterium tuberculosis; test: Antimycobacterial activity against Mycobacterium tuberculosis H37Ra by microplate Alamar blue assay; type: functional
Procedure, shortened: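 Same alamar blue microplate setup (7H9GC, 2.5 × 10⁵ CFU/mL, 6 days, then dye read after about 24 h), using 2-fold compound dilutions. MIC90 is the lowest concentration giving about 90% inhibition relative to bacteria-only wells after background subtraction. Visual MIC is the lowest concentration preventing the blue-to-pink change.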

[4] = test system: Mycobacterium tuberculosis; test: Antimycobacterial activity against Mycobacterium tuberculosis H37Ra at 50 ug/mL by microplate Alamar blue assay; type: functional; procedure, shortened: as §1
[5] = test system: Mycobacterium tuberculosis; test: Antimycobacterial activity against Mycobacterium tuberculosis H37Ra at 10 ug/mL by microplate Alamar blue assay; type: functional; procedure, shortened: as §1
Vero = test: Toxicity against Vero cells after 3 days by MTT test; type: cell-based; conditions: chlorocebus sabaeus, 72 h; procedure, shortened: as §2
Staphylococcus aureus = test: Antibacterial activity against Staphylococcus aureus ATCC 25923 after 16 to 20 hrs by broth microdilution method; type: functional; conditions: for MIC: Staphylococcus aureus, ATCC 25923
Procedure, shortened: (§3)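 Broth microdilution MIC. Exponentially growing bacteria diluted in sterile liquid medium to a final inoculum of 1 × 10⁴ CFU/mL. Cultured with compound dilutions for 16-20 h; compounds tested at 100, 50, 10 and 1 µg/mL. MIC taken as the concentration giving 100% inhibition of bacterial growth.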

Proteus vulgaris = test: Antibacterial activity against Proteus vulgaris ATCC 49132 after 16 to 20 hrs by broth microdilution method; type: functional; procedure, shortened: as §3
Enterococcus faecalis = test: Antibacterial activity Enterococcus faecalis ATCC 29212 after 16 to 20 hrs by broth microdilution method; type: functional; conditions: Enterococcus faecalis, ATCC 29212; procedure, shortened: as §3
Klebsiella aerogenes = test: Antibacterial activity against Enterobacter aerogenes after 16 to 20 hrs by broth microdilution method; type: functional; conditions: Klebsiella aerogenes; procedure, shortened: as §3
Bacillus subtilis = test: Antibacterial activity against Bacillus subtilis ATCC 6633 after 16 to 20 hrs by broth microdilution method; type: functional; conditions: Bacillus subtilis, ATCC 6633; procedure, shortened: as §3
[6] = test system: Staphylococcus epidermidis; test: Antibacterial activity against Staphylococcus epidermidis ATCC 14990 after 16 to 20 hrs by broth microdilution method; type: functional; conditions: for MIC: Staphylococcus epidermidis, ATCC 14990; procedure, shortened: as §3
Salmonella typhimurium = test: Antibacterial activity against Salmonella Typhimurium after 16 to 20 hrs by broth microdilution method; type: functional, Salmonella enterica subsp. enterica serovar Typhimurium; conditions: Salmonella enterica; procedure, shortened: as §3
Streptococcus pneumoniae = test: Antibacterial activity Streptococcus pneumoniae ATCC 49619 after 16 to 20 hrs by broth microdilution method; type: functional; conditions: Streptococcus pneumoniae, ATCC 49619; procedure, shortened: as §3
Pseudomonas aeruginosa = test: Antibacterial activity against Pseudomonas aeruginosa […] after 16 to 20 hrs by broth microdilution method; type: functional; conditions: Pseudomonas aeruginosa, ATCC 13048; procedure, shortened: as §3
Escherichia coli = test: Antibacterial activity against Escherichia coli ATCC 25922 after 16 to 20 hrs by broth microdilution method; type: functional; conditions: Escherichia coli, ATCC 25922; procedure, shortened: as §3
Listeria monocytogenes = test: Antibacterial activity Listeria monocytogenes ATCC 15313 after 16 to 20 hrs by broth microdilution method; type: functional; conditions: Listeria monocytogenes, ATCC 15313; procedure, shortened: as §3
Streptococcus pyogenes = test: Antibacterial activity Streptococcus pyogenes ATCC 19615 after 16 to 20 hrs by broth microdilution method; type: functional; conditions: Streptococcus pyogenes, ATCC 19615; procedure, shortened: as §3

O=c1[nH]c(=O)n([C@@H]2O[C@H](CO)[C@@H](O)[C@@H]2O)cc1C(O)C(Br)Br (some centres undefined)
inhibition at 100 µg/mL [1]: 0% | inhibition at 100 µg/mL (Mycobacterium avium): 0%

O=c1[nH]c(=O)n([C@@H]2O[C@H](CO)[C@@H](O)[C@@H]2O)cc1Br
inhibition at 100 µg/mL [1]: 0% | inhibition at 100 µg/mL (Mycobacterium avium): 0%

Cc1cn([C@@H]2O[C@H](CO)[C@@H](O)[C@@H]2O)c(=O)[nH]c1=S
inhibition at 100 µg/mL [1]: 0% | inhibition at 100 µg/mL (Mycobacterium avium): 0%

CCCCCCCCCCCCC#Cc1cn([C@@H]2O[C@H](CO)[C@@H](O)[C@@H]2O)c(=O)[nH]c1=O
CC50 at 72 h [2]: > 100 mg/L | inhibition at 100 µg/mL [1]: 100% | MIC90 [3]: 10 mg/L (≈ 22.9 µM) | inhibition at 100 µg/mL (Mycobacterium avium): 0% | inhibition at 50 µg/mL [4]: 100% | inhibition at 10 µg/mL [5]: 50% | CC10 (Vero): > 100 mg/L

CCCCCCCCCCCCC#Cc1cn([C@@H]2O[C@H](CO)[C@@H](O)[C@H]2F)c(=O)[nH]c1=O
Inhibition (Staphylococcus aureus): 100% | MIC (Staphylococcus aureus): 100 mg/L (≈ 228 µM) | MIC (Proteus vulgaris): > 100 mg/L | MIC (Enterococcus faecalis): > 100 mg/L | CC50 at 72 h [2]: > 100 mg/L | MIC (Klebsiella aerogenes): > 100 mg/L | MIC (Bacillus subtilis): > 100 mg/L | Inhibition [6]: 100% | MIC [6]: 100 mg/L (≈ 228 µM) | inhibition at 100 µg/mL [1]: 100% | MIC (Salmonella typhimurium): > 100 mg/L | MIC90 [3]: 10 mg/L (≈ 22.8 µM) | inhibition at 100 µg/mL (Mycobacterium avium): 20% | MIC (Streptococcus pneumoniae): > 100 mg/L | inhibition at 50 µg/mL [4]: 100% | MIC (Pseudomonas aeruginosa): > 100 mg/L | inhibition at 10 µg/mL [5]: 50% | MIC (Escherichia coli): > 100 mg/L | MIC (Listeria monocytogenes): > 100 mg/L | CC10 (Vero): > 100 mg/L | MIC (Streptococcus pyogenes): > 100 mg/L

CCCc1ccc(C#Cc2cn([C@@H]3O[C@H](CO)[C@@H](O)[C@@H]3O)c(=O)[nH]c2=O)cc1
CC50 at 72 h [2]: > 100 mg/L | inhibition at 100 µg/mL [1]: 100% | MIC90 [3]: 100 mg/L (≈ 259 µM) | inhibition at 100 µg/mL (Mycobacterium avium): 25% | inhibition at 50 µg/mL [4]: 50% | CC10 (Vero): > 100 mg/L

CCOC(=O)/C=C/c1cn([C@@H]2O[C@H](CO)[C@@H](O)[C@H]2F)c(=O)[nH]c1=O
inhibition at 100 µg/mL [1]: 0% | inhibition at 100 µg/mL (Mycobacterium avium): 0%

CCOC(=O)C(Cl)C(O)c1cn([C@@H]2O[C@H](CO)[C@@H](O)[C@H]2F)c(=O)[nH]c1=O (some centres undefined)
inhibition at 100 µg/mL [1]: 0% | inhibition at 100 µg/mL (Mycobacterium avium): 0%

CCOC(=O)C(Br)C(O)c1cn([C@@H]2O[C@H](CO)[C@@H](O)[C@H]2F)c(=O)[nH]c1=O (some centres undefined)
inhibition at 100 µg/mL [1]: 0% | inhibition at 100 µg/mL (Mycobacterium avium): 0%

O=c1[nH]c(=O)n([C@@H]2O[C@H](CO)[C@@H](O)[C@H]2F)cc1Br
inhibition at 100 µg/mL [1]: 0% | inhibition at 100 µg/mL (Mycobacterium avium): 0%

O=C(O)/C=C/c1cn([C@@H]2O[C@H](CO)[C@@H](O)[C@@H]2O)c(=O)[nH]c1=O
inhibition at 100 µg/mL [1]: 0% | inhibition at 100 µg/mL (Mycobacterium avium): 0%

COC(CI)c1cn([C@@H]2O[C@H](CO)[C@@H](O)[C@@H]2O)c(=O)[nH]c1=O (some centres undefined)
inhibition at 100 µg/mL [1]: 0% | inhibition at 100 µg/mL (Mycobacterium avium): 0%

CCCCCC#Cc1cn([C@@H]2O[C@H](CO)[C@@H](O)[C@@H]2O)c(=O)[nH]c1=O
inhibition at 100 µg/mL [1]: 25% | inhibition at 100 µg/mL (Mycobacterium avium): 0%

CCCCCCCCC#Cc1cn([C@@H]2O[C@H](CO)[C@@H](O)[C@@H]2O)c(=O)[nH]c1=O
CC50 at 72 h [2]: > 100 mg/L | inhibition at 100 µg/mL [1]: 100% | MIC90 [3]: 100 mg/L (≈ 263 µM) | inhibition at 100 µg/mL (Mycobacterium avium): 50% | inhibition at 50 µg/mL [4]: 50% | inhibition at 10 µg/mL [5]: 10% | CC10 (Vero): > 100 mg/L

CCCCCCCCCCCC#Cc1cn([C@@H]2O[C@H](CO)[C@@H](O)[C@@H]2O)c(=O)[nH]c1=O
CC50 at 72 h [2]: > 100 mg/L | inhibition at 100 µg/mL [1]: 100% | MIC90 [3]: 10 mg/L (≈ 23.7 µM) | inhibition at 100 µg/mL (Mycobacterium avium): 25% | inhibition at 50 µg/mL [4]: 100% | inhibition at 10 µg/mL [5]: 50% | CC10 (Vero): > 100 mg/L

O=c1[nH]c(=O)n([C@@H]2O[C@H](CO)[C@@H](O)[C@H]2F)cc1Cl
inhibition at 100 µg/mL [1]: 20% | inhibition at 100 µg/mL (Mycobacterium avium): 0%

Cc1cn([C@@H]2O[C@H](CO)[C@@H](O)[C@H]2F)c(=O)[nH]c1=S
inhibition at 100 µg/mL [1]: 25% | inhibition at 100 µg/mL (Mycobacterium avium): 0%

O=c1[nH]c(=O)n([C@@H]2O[C@H](CO)[C@@H](O)[C@@H]2O)cc1C(O)C(Cl)Cl (some centres undefined)
inhibition at 100 µg/mL [1]: 0% | inhibition at 100 µg/mL (Mycobacterium avium): 0%

O=c1[nH]c(=O)n([C@@H]2O[C@H](CO)[C@@H](O)[C@@H]2O)cc1C(O)CI (some centres undefined)
inhibition at 100 µg/mL [1]: 0% | inhibition at 100 µg/mL (Mycobacterium avium): 0%

O=C(O)C(I)C(O)c1cn([C@@H]2O[C@H](CO)[C@@H](O)[C@H]2F)c(=O)[nH]c1=O (some centres undefined)
inhibition at 100 µg/mL [1]: 0% | inhibition at 100 µg/mL (Mycobacterium avium): 0%

O=c1[nH]c(=O)n([C@@H]2O[C@H](CO)[C@@H](O)[C@@H]2O)cc1Cl
inhibition at 100 µg/mL [1]: 0% | inhibition at 100 µg/mL (Mycobacterium avium): 0%

O=c1[nH]c(=S)ccn1[C@@H]1O[C@H](CO)[C@@H](O)[C@@H]1O
inhibition at 100 µg/mL [1]: 0% | inhibition at 100 µg/mL (Mycobacterium avium): 0%

CCCCCC#Cc1cn([C@@H]2O[C@H](CO)[C@@H](O)[C@H]2F)c(=O)[nH]c1=O
CC50 at 72 h [2]: > 100 mg/L | inhibition at 100 µg/mL [1]: 50% | inhibition at 100 µg/mL (Mycobacterium avium): 0% | CC10 (Vero): > 100 mg/L

O=c1[nH]c(=S)ccn1[C@@H]1O[C@H](CO)[C@@H](O)[C@H]1F
inhibition at 100 µg/mL [1]: 25% | inhibition at 100 µg/mL (Mycobacterium avium): 0%

CCOC(=O)/C=C/c1cn([C@@H]2O[C@H](CO)[C@@H](O)[C@@H]2O)c(=O)[nH]c1=O
inhibition at 100 µg/mL [1]: 0% | inhibition at 100 µg/mL (Mycobacterium avium): 0%

O=C(O)/C=C/c1cn([C@@H]2O[C@H](CO)[C@@H](O)[C@H]2F)c(=O)[nH]c1=O
inhibition at 100 µg/mL [1]: 0% | inhibition at 100 µg/mL (Mycobacterium avium): 0%

NNC(=O)c1ccncc1 [ISONIAZID]
MIC (Staphylococcus aureus): > 100 mg/L | MIC (Proteus vulgaris): > 100 mg/L | MIC (Enterococcus faecalis): > 100 mg/L | MIC (Klebsiella aerogenes): > 100 mg/L | MIC (Bacillus subtilis): > 100 mg/L | MIC [6]: > 100 mg/L | MIC (Salmonella typhimurium): > 100 mg/L | MIC (Streptococcus pneumoniae): > 100 mg/L | MIC (Pseudomonas aeruginosa): > 100 mg/L | MIC (Escherichia coli): > 100 mg/L | MIC (Listeria monocytogenes): > 100 mg/L | MIC (Streptococcus pyogenes): > 100 mg/L
